An excerpt weighted towards active compounds, which were near 1.8% of everything screened.
TDP2 inh – blocks human TDP2 phosphodiesterase activity | O95551 | recombinant TDP2, T5PNP hydrolysis, p-nitrophenol absorbance 415 nm | inhibition, % at 12.8 µM | 370,000 tested, 0.34% active | AID 720702;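 active = inhibition above the mean of all tested compounds plus 3 SD, set per campaign, cut at about 25% in these data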;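 note: 0% = DMSO with enzyme and 100% = buffer with substrate but no TDP2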
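Incubation: 2 h at 37 °C; Test system: recombinant human TDP2; Quantity: enzyme 120 nM; Read-out basis: percent inhibition; Medium: 50 mM Tris-HCl pH 7.5 with Mg2+, KCl, DTT, BSA; Repeats: single replicate; Compound: 12.8 µM single point, 1% DMSO; Signal: epi absorbance; Reagent: 5 mM T5PNP chromogenic substrate; Benchmarks: no-enzyme high, DMSO-plus-enzyme low.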
LEDGF integ inh – blocks HIV-1 LEDGF/p75-dependent DNA integration; TR-FRET IN-LEDGF/p75 DNA integration, Eu/Cy5; inhibition, % at 3.7 µM; 370,000 tested, 0.64% active; AID 743269;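 active = inhibition above the screen-wide mean plus 3 SD, cut at about 13% in these data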;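 note: signal is the Cy5 over europium emission ratio at 671 and 618 nm; 0% = plate median of compound wells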
UHRF1 binding – UHRF1 methyl-DNA binding inhibition. Q96T88. inhibition, % at 4.4 µM. UHRF1 binding to methylated oligo, TR-FRET. 370,000 tested, 0.75% active; in the data active = inhibition above about 21%;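 note: UHRF1 SRA domain binding a hemimethylated CpG hairpin DNA probe; 0% = median of test compound wells and 100% = reference inhibitor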
Target sequence (Q96T88 whole entry, looked up, the tested form may be a part): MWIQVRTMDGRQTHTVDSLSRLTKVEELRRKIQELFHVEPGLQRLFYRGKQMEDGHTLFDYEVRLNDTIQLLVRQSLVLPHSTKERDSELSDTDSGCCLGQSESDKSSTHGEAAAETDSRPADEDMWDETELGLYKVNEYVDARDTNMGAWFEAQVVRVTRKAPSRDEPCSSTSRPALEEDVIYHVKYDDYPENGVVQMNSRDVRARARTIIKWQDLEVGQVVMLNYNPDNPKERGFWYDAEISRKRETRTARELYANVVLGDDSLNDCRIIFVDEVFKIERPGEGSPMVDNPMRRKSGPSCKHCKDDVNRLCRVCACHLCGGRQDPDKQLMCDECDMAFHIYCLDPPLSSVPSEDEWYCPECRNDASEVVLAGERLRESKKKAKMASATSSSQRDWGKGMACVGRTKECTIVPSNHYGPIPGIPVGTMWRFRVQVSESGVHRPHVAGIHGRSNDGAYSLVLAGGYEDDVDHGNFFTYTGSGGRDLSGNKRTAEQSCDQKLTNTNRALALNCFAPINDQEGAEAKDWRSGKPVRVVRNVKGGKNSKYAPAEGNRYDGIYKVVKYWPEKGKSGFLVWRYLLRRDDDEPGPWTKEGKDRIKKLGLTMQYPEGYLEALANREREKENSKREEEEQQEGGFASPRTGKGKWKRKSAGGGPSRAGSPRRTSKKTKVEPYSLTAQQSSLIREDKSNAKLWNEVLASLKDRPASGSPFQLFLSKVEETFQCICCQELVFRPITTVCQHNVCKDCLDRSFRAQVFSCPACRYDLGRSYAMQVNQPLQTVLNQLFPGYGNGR
MBD2 DNA inh – inhibitors of human MBD2 binding to methylated oligonucleotide; Q9UBB5; TR-FRET; inhibition, % at 4.4 µM; 370,000 tested, 0.31% active; AID 686964; in the data active = inhibition above about 13%
NSD2 inh – blocks human histone methyltransferase NSD2 | O96028 | NSD2 peptide methylation, AlphaScreen, 120 min | inhibition, % at 12.5 µM | 310,000 tested, 0.54% active | AID 743445; in the data active = inhibition above about 50%
Casp6 inh – caspase-6 (human) enzyme inhibition | P55212 | purified caspase-6, Z-VEID-R110 cleavage fluorescence | inhibition, % at 12.5 µM | 350,000 tested, 0.53% active;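 active = mean inhibition across replicates at least about 35%, with every replicate also reaching that limit, limit read from the data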;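 note: 0% = median of neutral control wells and 100% = no fluorescence left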
IN multimer act – activates HIV-1 integrase multimerization in LEDGF counter-screen | shares compounds with LEDGF integ inh | TR-FRET HIV-1 integrase multimerization, biochemical | activation, % at 7.7 µM | 2,000 tested, 17% active; in the data active = activation above about 8.9%
TR-FRET interf – TR-FRET optical interference, LEDGF/p75 integration counter-screen; shares compounds with LEDGF integ inh; TR-FRET optical interference counterscreen, HIV-1 IN multimerization; inhibition, % at 7.7 µM; 2,000 tested, under 10 active;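 active = inhibition above the mean over all tested compounds plus 3 SD, which no compound reached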;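 note: 0% = integrase with antibodies and DMSO and 100% = antibodies without integrase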
LEDGF integ conf – confirmation of HIV-1 LEDGF/p75-dependent integration inhibitors | inhibition, % at 3.7 µM | shares compounds with LEDGF integ inh | TR-FRET LEDGF/p75-dependent HIV-1 integration, biochemical | 2,000 tested, 36% active; in the data active = inhibition above about 14%
Numbers without * were called inactive; x = no result given.

SMILES | TDP2 inh | LEDGF integ inh | UHRF1 binding | MBD2 DNA inh | NSD2 inh | Casp6 inh | IN multimer act | TR-FRET interf | LEDGF integ conf
COc1cc(C=C2C(=O)C=CC2=O)ccc1O | 9 | 93* | 97* | 102* | x | 79* | 7 | -37 | 24*
COCOc1cccc(CN2CCC(C)(Oc3ccc(C(C)=O)cc3)C2)c1 (stereo not drawn) | -3 | -1 | 1 | 2 | 5 | -1 | x | x | x
COC(=O)c1ccc(NC(=S)N2CCN(Cc3ccccc3Cl)CC2)cc1 | -10 | 76* | 1 | 0 | -2 | 0 | 0 | -1 | -10
c1coc(-c2ccnc3nc(-n4cccc4)nn23)c1 | -5 | 17* | -6 | 6 | -2 | 6 | 1 | -5 | 8
CC(C)NC(=O)NCC[C@H]1CC[C@H](NC(=O)Nc2ccccc2)[C@H](CO)O1 | x | x | x | x | x | 0 | x | x | x
Brc1cnc2nc(SC/C=C/c3ccccc3)[nH]c2c1 | -3 | 37* | 1 | 0 | -1 | -6 | 6 | -29 | 4
C[C@H]1CN([C@@H](C)CO)C(=O)Cc2cc(NC(=O)Nc3ccccc3)ccc2O[C@H]1CN(C)S(=O)(=O)c1cccs1 | x | x | x | x | x | 1 | x | x | x
CN(C)C(=O)N1CCN(S(=O)(=O)c2ccc3ccccc3c2)CC1 | 20 | 0 | 0 | 1 | 0 | 3 | x | x | x
COC(=O)Nc1ccc(OCc2ccccc2)cc1 | 4 | 1 | 0 | -6 | -4 | 0 | x | x | x
CO[C@@H]1CN(C)C(=O)c2cc(NS(C)(=O)=O)ccc2OC[C@@H](C)N(C(=O)C2CCCCC2)C[C@H]1C | x | x | x | x | x | -1 | x | x | x
O=C(N1CCCCCC1)N1CCN(C(=O)N2CCOCC2)CC1 | 6 | 31* | 5 | 5 | -2 | x | 0 | 1 | 0
CC(/C=N/NC(=O)Cc1cccn1C)=C\c1ccco1 | 4 | 37* | 21* | 9 | 24 | x | 1 | -5 | 6
Cc1cccc(S(=O)(=O)N(C)C[C@@H]2OCc3ccccc3-c3ccccc3C(=O)N([C@H](C)CO)C[C@@H]2C)c1 | x | x | x | x | x | -1 | x | x | x
O=C([C@@H]1[C@@H](CO)[C@@H]2Cn3c(ccc(-c4ccccc4F)c3=O)[C@H]1N2C(=O)C1CCC1)N1CCOCC1 | x | x | x | x | x | 1 | x | x | x
O=C(C[C@H]1CC[C@H]2[C@@H](COC[C@@H](O)CN2S(=O)(=O)c2ccc(F)cc2)O1)N[C@H]1CCN(Cc2ccccc2)C1 | x | x | x | x | x | -1 | x | x | x
CC(=O)Nc1ccc2c(O)cc(S(=O)(=O)O)cc2c1 | 5 | 2 | 2 | 1 | 10 | 35 | x | x | x
O=C(COC(=O)c1cc([N+](=O)[O-])ccc1N1CCCC1)Nc1ccccc1OC(F)F | -10 | -8 | 0 | -5 | 4 | 1 | x | x | x
Cc1ccc(CNc2oc(-c3cccs3)nc2C#N)cc1 | -22 | 21* | -2 | -2 | 0 | x | 1 | -7 | 2
C/C=C/c1ccc([C@@H]2[C@@H](CO)N3C(=O)CN(S(=O)(=O)c4ccccc4)C[C@H]23)cc1 | x | x | x | x | x | 3 | x | x | x
COc1ccc(OC)c(C2C(C#N)=C(N)Oc3cc(N)ccc32)c1 (stereo not drawn) | -3 | 14* | -4 | -5 | 4 | x | 2 | -9 | -4
O=C(OCC(=O)N1CCc2ccccc21)c1ccccc1F | -1 | 4 | 4 | 2 | -6 | 0 | x | x | x
CCc1ccc(OC(=O)/C=C/c2ccco2)cc1 | -2 | 15* | 13 | -2 | 9 | 20 | 1 | -7 | 2
CCOP(=O)(O)c1ccccc1OCCOc1ccccc1P(=O)(O)OCC | 5 | -3 | 4 | -1 | -1 | x | x | x | x
O=C(CN1CCN(S(=O)(=O)c2ccc(Cl)c(Cl)c2)CC1)N1CCCCC1 | -11 | 17* | 3 | 6 | -2 | 2 | 0 | 0 | 0
C[C@@H]1CN([C@H](C)CO)C(=O)Cc2cc(NC(=O)CCC(F)(F)F)ccc2O[C@H]1CN(C)S(=O)(=O)c1ccc(F)cc1 | x | x | x | x | x | 1 | x | x | x
SMILES | TDP2 inh | LEDGF integ inh | UHRF1 binding | MBD2 DNA inh | NSD2 inh | Casp6 inh | IN multimer act | TR-FRET interf | LEDGF integ conf
CN1CCN(c2ncnc3c2ncn3[C@H]2CN(Cc3ccc(Cl)cc3)C[C@@H](CO)O2)CC1 | -1 | 14* | 0 | 0 | 9 | 6 | 1 | -3 | -10
CCn1c(SCC(=O)Nc2cc(C)on2)nnc1-c1ccc(S(=O)(=O)N2CCN(C)CC2)cc1 | 13 | 18* | 0 | -2 | -3 | x | 0 | 2 | -1
CCOCCCNC(=S)N1CCC(NC(=O)c2ccco2)CC1 | -20 | 3 | 5 | 2 | -4 | 0 | x | x | x
CCOC(=O)C(=O)Cc1cccnn1 | 12 | 22* | 25* | 1 | 24 | 44* | 3 | -13 | 50*
Cc1ccc(O)c(-c2[nH]ncc2C(=O)c2ccc(Cl)cc2)c1 | 0 | 0 | 0 | -2 | 10 | 2 | x | x | x
Cc1cc2c(c(=O)o1)C(c1ccc([N+](=O)[O-])o1)C(C#N)=C(N)O2 (stereo not drawn) | 6 | 15* | 11 | -4 | 7 | 19 | 4 | -21 | 9
O=C(CSc1nnc(CNC(=O)c2cccc(C(F)(F)F)c2)o1)NC1CCCC1 | 1 | 45* | 1 | -7 | 1 | 1 | 0 | 1 | -1
C[C@@H]1CN([C@H](C)CO)C(=O)Cc2cc(N(C)C)ccc2O[C@@H]1CN(C)S(=O)(=O)c1ccccc1 | x | x | x | x | x | 2 | x | x | x
Cc1cc(-c2n[nH]c(=S)n2/N=C/c2cccs2)n[nH]1 | 8 | 38* | -1 | 3 | -2 | -1 | 2 | -8 | 1
CC1C=CC=CC=CC=CC=CC=CC=CC(OC2OC(C)C(O)C(N)C2O)CC2OC(O)(CC(O)CC(O)C(O)CCC(O)CC(O)CC(=O)OC(C)C(C)C1O)CC(O)C2C(=O)O (stereo not drawn) | x | x | x | x | 5 | x | x | x | x
C[C@@H]1O[C@@H](Oc2c(-c3cc(O)c(O)c(O)c3)oc3cc(O)cc(O)c3c2=O)[C@H](O)[C@H](O)[C@H]1O | -8 | 55* | 5 | -4 | x | 22 | 53* | -189 | 63*
C[C@H]1CN([C@@H](C)CO)C(=O)c2cccc(NC(=O)c3cnccn3)c2O[C@H]1CN(C)CC1CC1 | x | x | x | x | x | -1 | x | x | x
C#CCN([C@H](/C=C/C1CC1)[C@@H](O)Cc1ccccc1)[C@@H]1C(=O)N2[C@@H]1SC(C)(C)[C@@H]2C(=O)OC | x | x | x | x | x | 1 | x | x | x
O=C([C@@H]1[C@@H](CO)[C@@H]2Cn3c(cccc3=O)[C@H]1N2C(=O)c1ccc(F)cc1)N1CCCCC1 | x | x | x | x | x | -3 | x | x | x
O=[N+]([O-])c1ccc(O)c2cccnc12 | -3 | 2 | -9 | -12 | -1 | 4 | x | x | x
Cc1ccc(Cl)cc1-c1ccc(C=Nc2ccc(N3CCOCC3)cc2)o1 | 23 | 28* | -3 | -6 | 2 | -1 | 4 | -14 | 11
CC(C)NC(=O)Nc1ccc2c(c1)C(=O)N([C@H](C)CO)C[C@H](C)[C@@H](CN(C)C(=O)NC(C)C)OCCCC[C@@H](C)O2 | x | x | x | x | x | 0 | x | x | x

Screens (PubChem BioAssay)
